The values that follow come from ChEMBL document CHEMBL1671647, “In vitro activity of LK-157, a novel tricyclic carbapenem as broad-spectrum {beta}-lactamase inhibitor” (Antimicrob Agents Chemother, 2009).

Structures are written as SMILES. In brackets after ≈: the same amount, converted by molar mass. Bounds are passed on as bounds.

The nature of assay [1]: Inhibition of Enterobacter cloacae Beta-lactamase AmpC. In outline:
(§1)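 Purified β-lactamase (final 0.25 μg/ml) was preincubated with inhibitor for 10 min at 37°C in […] phosphate, pH 7, with 10% DMSO final. Prewarmed nitrocefin was then added (final […] as printed). A490 was read every 30 s for 10 min at 37°C to give initial rates. IC50 was fitted by sigmoidal nonlinear regression, from at least two independent experiments, with 95% CI.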

A short description of assay [2]: Inhibition of Klebsiella pneumoniae Beta-lactamase SHV-1. In outline:
as §1

The nature of assay [3]: Inhibition of Beta-lactamase TEM-1. In outline:
as §1

In assay [4] the test system is Staphylococcus aureus. Kind of assay: Antibacterial activity against methicillin-susceptible Staphylococcus aureus by broth microdilution method. The assay is classed as functional. In outline: (§2)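 Broth microdilution MICs per CLSI against clinical and ATCC isolates; stocks in distilled water, diluted with water or Mueller-Hinton broth, drug weights corrected for salt forms. Twofold series from 256 to 0.125 μg/ml or 25.6 to 0.0125 μg/ml. Inoculum 5 × 10^5 CFU/ml (final) by direct colony suspension. β-Lactamase inhibitors, when combined with a β-lactam, held constant at 4 μg/ml.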
(In broth dilution the organism is exposed to a series of concentrations in liquid medium.)

In assay [5] the test system is Escherichia coli. Kind of assay: Antibacterial activity against Escherichia coli by broth microdilution method. The format is functional. In outline:
as §2

The test system of assay [6] is Staphylococcus aureus. Kind of assay: Antibacterial activity against methicillin-resistant Staphylococcus aureus by broth microdilution method. The assay is classed as functional. In a few lines:
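CLSI broth microdilution MIC against clinical isolates. In β-lactam combinations the inhibitor was held constant at 4 μg/ml. Inoculum was prepared by direct colony suspension, final 5 × 10^5 CFU/ml.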

Assay [7] concerns Moraxella catarrhalis. Kind of assay: Antibacterial activity against Moraxella catarrhalis by broth microdilution method. The assay is classed as functional. In outline:
as §2

For assay [8], the system named is Enterobacter cloacae. Kind of assay: Antibacterial activity against Enterobacter cloacae by broth microdilution method. The format is functional. In outline: as §2
Assay [9] deals with Klebsiella sp. Kind of assay: Antibacterial activity against Klebsiella sp. by broth microdilution method. The format is functional. In outline: as §2
The test system of assay [10] is Enterococcus sp. Kind of assay: Antibacterial activity against Enterococcus sp. by broth microdilution method. The assay is classed as functional. In a few lines: as §2
Assay [11] deals with Pseudomonas aeruginosa. Kind of assay: Antibacterial activity against Pseudomonas aeruginosa by broth microdilution method. The assay is classed as functional. In a few lines:
as §2

Assay [12] has as its system Citrobacter freundii. Kind of assay: Antibacterial activity against Citrobacter freundii by broth microdilution method. The assay is classed as functional. In outline: as §2

By IC50 is commonly meant the concentration that inhibits the measured activity by half. Higher therefore signals weaker potency. Take `CC1(C)[C@H](C(=O)O)N2C(=O)C[C@H]2S1(=O)=O` [SULBACTAM]: the IC50 in assay [1] is 11900 nM; in [2] it was 3960 nM; in assay [3] it was 1060 nM.

For `C[C@]1(Cn2ccnn2)[C@H](C(=O)O)N2C(=O)C[C@H]2S1(=O)=O` [TAZOBACTAM], the figures for the IC50 in assay [1] and in [3] were 1760 nM and 14 nM, respectively.

In general, MIC refers to the least concentration at which growth counts as inhibited. Read a low MIC as inhibition by little substance. What is called MIC50 is an inhibitory concentration at the 50% level, which refers to growth in some studies and to a panel of isolates in others. The low end stands for higher susceptibility, the high end for lower susceptibility. One may read the MIC90 as the lowest concentration that inhibits either 90% of growth or 90% of the strains tested, depending on the study. For `C/C=C1/C(=O)N2C(C(=O)O)=C3[C@@H](OC)CCC[C@@H]3[C@H]12`, the minimum inhibitory concentration (MIC) in [4] is 0.8 µg/mL (≈ 3.04 µM); in assay [5] it was over 25.6 µg/mL; in assay [8] it was over 25.6 µg/mL; in assay [9], 6.4 µg/mL (≈ 24.3 µM); in [10], over 25.6 µg/mL; in assay [11], over 25.6 µg/mL. Also, the MIC in assay [12] is over 25.6 µg/mL. Also, the MIC50 in assay [5] is over 25.6 µg/mL; in assay [6], over 256 µg/mL; in assay [7], 0.8 µg/mL (≈ 3.04 µM); in assay [8], over 25.6 µg/mL; in assay [9] it was over 25.6 µg/mL. For the same molecule, the MIC90 in [5] is over 25.6 µg/mL; in assay [6], over 256 µg/mL; in assay [7] it was 0.8 µg/mL (≈ 3.04 µM); in assay [8], over 25.6 µg/mL; in assay [9] it was over 25.6 µg/mL. The IC50 in [1] was determined as 62 nM; in [2] it was 151 nM; in assay [3] it was 55 nM.

Consider `O=C(O)[C@H]1/C(=C/CO)O[C@@H]2CC(=O)N21` [CLAVULANIC ACID], for which the IC50 in [1] stood at 136000 nM; in assay [2], 28 nM; in assay [3] it was 30 nM.
